ChEMBL document CHEMBL1781898, “Orally active achiral N-hydroxyformamide inhibitors of ADAM-TS4 (aggrecanase-1) and ADAM-TS5 (aggrecanase-2) for the treatment of osteoarthritis” (Bioorg Med Chem Lett, 2011)

Columns and labels:
[1] = target: T1, A disintegrin and metalloproteinase with thrombospondin motifs 4 (Homo sapiens, UniProt O75173); assay: Inhibition of ADAMTS-4 assessed as substrate cleavage after 16 hrs by fluorescence assay
T1 sequence (O75173 whole entry): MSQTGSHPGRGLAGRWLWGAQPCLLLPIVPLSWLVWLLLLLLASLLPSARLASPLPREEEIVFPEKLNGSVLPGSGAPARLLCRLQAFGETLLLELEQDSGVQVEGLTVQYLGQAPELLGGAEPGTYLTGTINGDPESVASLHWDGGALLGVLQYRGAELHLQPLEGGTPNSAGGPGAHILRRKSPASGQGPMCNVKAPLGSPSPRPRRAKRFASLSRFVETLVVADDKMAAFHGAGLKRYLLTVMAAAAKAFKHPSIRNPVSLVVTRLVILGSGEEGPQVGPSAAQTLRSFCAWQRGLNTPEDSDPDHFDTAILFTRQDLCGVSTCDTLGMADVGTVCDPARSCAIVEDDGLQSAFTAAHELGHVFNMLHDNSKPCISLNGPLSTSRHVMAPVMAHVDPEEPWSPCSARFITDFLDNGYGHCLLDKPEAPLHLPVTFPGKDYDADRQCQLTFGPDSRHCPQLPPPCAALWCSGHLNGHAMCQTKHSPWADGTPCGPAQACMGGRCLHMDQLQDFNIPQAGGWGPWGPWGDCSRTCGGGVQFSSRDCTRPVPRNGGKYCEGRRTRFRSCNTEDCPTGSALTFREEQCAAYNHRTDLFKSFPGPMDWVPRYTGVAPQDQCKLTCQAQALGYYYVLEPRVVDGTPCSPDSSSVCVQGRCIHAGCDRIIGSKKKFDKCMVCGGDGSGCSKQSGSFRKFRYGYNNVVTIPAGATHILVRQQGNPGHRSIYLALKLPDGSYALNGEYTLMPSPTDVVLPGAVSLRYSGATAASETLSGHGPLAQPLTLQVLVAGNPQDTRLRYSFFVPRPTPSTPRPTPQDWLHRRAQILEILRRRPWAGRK
Method in brief: (§1)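 Enzyme inhibition IC50s derived from at least six measurements, standard errors normally <5% within an assay; a standard compound run to keep assay-to-assay variability within twofold.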

Collagenase 3 [2] = target: T2, Collagenase 3 (Homo sapiens, UniProt P45452); assay: Inhibition of recombinant human MMP-13 assessed as substrate cleavage at 15 uM after 20 hrs by fluorescence assay
Cytochrome P450 3A4 = Cytochrome P450 3A4 (Homo sapiens, UniProt P08684); assay: Inhibition of CYP3A4; assay type: ADME
Cytochrome P450 3A4, sequence (P08684 whole entry, canonical isoform): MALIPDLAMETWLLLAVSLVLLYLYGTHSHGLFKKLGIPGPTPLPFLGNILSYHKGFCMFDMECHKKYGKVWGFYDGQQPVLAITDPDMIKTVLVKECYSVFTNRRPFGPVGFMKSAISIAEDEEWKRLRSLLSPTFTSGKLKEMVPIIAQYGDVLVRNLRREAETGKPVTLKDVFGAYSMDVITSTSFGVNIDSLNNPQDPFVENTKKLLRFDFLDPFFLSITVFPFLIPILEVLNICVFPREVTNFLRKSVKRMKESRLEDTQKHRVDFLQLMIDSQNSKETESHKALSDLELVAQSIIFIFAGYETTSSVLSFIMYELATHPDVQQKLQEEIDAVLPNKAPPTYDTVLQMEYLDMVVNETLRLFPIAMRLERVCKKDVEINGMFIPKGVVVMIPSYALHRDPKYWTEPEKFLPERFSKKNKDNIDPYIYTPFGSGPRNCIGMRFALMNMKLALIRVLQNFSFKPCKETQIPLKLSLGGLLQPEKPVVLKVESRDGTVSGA
Method in brief: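 Inhibition of cytochrome P450 isoforms 1A2, 2C9, 2C19, 2D6 and 3A4, reported as pIC50.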

Interstitial collagenase = target: T3, Interstitial collagenase (Homo sapiens, UniProt P03956); assay: Inhibition of recombinant human MMP-1 assessed as substrate cleavage after 20 hrs by fluorescence assay; method in brief: as §1
T3 sequence (P03956 whole entry): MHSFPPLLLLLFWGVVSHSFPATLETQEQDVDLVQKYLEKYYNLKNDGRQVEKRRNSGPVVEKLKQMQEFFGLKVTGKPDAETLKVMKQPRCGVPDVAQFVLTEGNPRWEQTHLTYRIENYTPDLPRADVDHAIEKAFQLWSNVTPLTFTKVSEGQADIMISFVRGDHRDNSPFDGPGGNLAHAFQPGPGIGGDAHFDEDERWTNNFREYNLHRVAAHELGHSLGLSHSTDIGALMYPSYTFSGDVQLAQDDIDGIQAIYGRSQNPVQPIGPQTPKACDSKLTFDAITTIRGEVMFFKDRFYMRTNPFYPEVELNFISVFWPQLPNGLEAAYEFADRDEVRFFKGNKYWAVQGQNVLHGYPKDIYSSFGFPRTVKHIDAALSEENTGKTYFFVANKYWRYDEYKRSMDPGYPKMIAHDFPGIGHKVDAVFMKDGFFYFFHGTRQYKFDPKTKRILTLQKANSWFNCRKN

Collagenase 3 [3] = target: T2, Collagenase 3; assay: Inhibition of recombinant human MMP-13 assessed as substrate cleavage after 20 hrs by fluorescence assay; method in brief: as §1
[4] = target: Matrix metalloproteinase-9 (Homo sapiens, UniProt P14780); assay: Inhibition of recombinant human MMP-9 assessed as substrate cleavage after 20 hrs by fluorescence assay; method in brief: as §1
Matrix metalloproteinase-9, sequence (P14780 whole entry): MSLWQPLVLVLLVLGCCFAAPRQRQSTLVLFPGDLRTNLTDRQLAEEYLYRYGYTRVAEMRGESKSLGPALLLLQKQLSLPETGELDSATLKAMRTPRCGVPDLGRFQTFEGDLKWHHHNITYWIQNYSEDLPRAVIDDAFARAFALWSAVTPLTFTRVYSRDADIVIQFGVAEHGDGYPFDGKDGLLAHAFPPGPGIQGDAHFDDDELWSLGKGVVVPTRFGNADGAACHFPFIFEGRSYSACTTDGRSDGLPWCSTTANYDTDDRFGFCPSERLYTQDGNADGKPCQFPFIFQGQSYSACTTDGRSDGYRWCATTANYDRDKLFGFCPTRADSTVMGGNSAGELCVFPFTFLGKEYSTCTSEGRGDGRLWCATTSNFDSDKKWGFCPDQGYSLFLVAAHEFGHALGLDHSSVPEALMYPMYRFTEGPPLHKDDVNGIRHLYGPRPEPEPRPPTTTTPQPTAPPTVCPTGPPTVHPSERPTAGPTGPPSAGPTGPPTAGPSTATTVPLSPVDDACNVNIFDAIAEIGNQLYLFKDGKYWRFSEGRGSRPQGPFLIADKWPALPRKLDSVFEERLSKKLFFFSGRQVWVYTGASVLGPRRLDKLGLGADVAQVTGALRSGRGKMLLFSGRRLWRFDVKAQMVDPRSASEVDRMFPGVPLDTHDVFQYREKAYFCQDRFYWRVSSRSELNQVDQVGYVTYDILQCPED

[5] = target: T4, A disintegrin and metalloproteinase with thrombospondin motifs 5 (Homo sapiens, UniProt Q9UNA0); assay: Inhibition of ADAMTS-5 assessed as substrate cleavage after 16 hrs by fluorescence assay; method in brief: as §1
T4 sequence (Q9UNA0 whole entry): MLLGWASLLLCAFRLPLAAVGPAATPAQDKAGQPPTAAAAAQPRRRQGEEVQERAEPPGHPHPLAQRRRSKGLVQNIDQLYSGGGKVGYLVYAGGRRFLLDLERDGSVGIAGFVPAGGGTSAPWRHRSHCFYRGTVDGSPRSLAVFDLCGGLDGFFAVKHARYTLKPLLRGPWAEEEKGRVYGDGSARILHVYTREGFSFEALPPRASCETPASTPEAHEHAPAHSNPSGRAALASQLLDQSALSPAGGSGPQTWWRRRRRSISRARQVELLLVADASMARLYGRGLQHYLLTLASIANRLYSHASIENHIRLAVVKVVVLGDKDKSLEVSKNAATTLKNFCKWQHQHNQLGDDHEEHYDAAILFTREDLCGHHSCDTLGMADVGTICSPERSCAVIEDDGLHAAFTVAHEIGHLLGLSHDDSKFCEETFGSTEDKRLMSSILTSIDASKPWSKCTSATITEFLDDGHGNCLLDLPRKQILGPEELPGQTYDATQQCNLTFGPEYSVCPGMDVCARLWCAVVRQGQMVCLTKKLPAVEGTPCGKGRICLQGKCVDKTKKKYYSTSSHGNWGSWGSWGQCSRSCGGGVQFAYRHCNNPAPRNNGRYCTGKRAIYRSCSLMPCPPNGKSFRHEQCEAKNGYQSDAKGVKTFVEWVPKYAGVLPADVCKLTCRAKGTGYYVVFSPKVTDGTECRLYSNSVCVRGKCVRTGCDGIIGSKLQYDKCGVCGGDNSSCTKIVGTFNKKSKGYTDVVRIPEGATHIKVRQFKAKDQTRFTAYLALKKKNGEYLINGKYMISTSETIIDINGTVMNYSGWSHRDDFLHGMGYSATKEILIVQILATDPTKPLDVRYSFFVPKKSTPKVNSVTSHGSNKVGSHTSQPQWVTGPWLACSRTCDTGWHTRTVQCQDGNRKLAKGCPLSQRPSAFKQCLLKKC

[6] = target: 72 kDa type IV collagenase (Homo sapiens, UniProt P08253); assay: Inhibition of recombinant human MMP-2 assessed as substrate cleavage after 20 hrs by fluorescence assay; method in brief: as §1
72 kDa type IV collagenase, sequence (P08253 whole entry): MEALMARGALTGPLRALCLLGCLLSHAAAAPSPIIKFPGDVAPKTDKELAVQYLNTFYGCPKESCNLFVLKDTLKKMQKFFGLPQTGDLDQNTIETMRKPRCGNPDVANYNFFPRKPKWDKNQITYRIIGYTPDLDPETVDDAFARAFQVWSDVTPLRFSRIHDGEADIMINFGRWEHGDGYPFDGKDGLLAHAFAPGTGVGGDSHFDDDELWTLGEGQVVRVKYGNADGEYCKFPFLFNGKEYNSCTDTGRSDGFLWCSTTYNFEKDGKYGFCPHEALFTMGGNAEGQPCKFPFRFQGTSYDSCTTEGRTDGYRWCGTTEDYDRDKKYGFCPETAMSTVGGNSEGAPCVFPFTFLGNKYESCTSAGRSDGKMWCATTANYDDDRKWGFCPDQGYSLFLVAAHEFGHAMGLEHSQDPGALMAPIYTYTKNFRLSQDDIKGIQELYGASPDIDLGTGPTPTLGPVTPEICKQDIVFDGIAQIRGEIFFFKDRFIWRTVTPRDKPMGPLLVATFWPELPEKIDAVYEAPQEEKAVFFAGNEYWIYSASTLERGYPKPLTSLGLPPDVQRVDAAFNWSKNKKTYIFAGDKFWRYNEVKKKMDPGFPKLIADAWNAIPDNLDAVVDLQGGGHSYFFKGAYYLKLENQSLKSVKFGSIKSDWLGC

[7] = target: Matrix metalloproteinase-14 (Homo sapiens, UniProt P50281); assay: Inhibition of recombinant human MMP-14 assessed as substrate cleavage after 20 hrs by fluorescence assay; method in brief: as §1
[8] = Intrinsic clearance in human liver microsomes; assay type: ADME, Microsome
Method in brief: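 Human liver microsome metabolism; intrinsic clearance expressed as μL/min/mg, reported as mean of eight separate experiments.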

[9] = Clearance in rat at 2 mg/kg, iv; assay type: ADME, organism-based; design: dose 2 mg/kg, route intravenous; details: in vivo
Method in brief: (§2)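 Rat iv PK: 2 mg/kg iv, n = 2 animals; clearance, half-life and Vdss determined.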

[10] = Volume of distribution at steady state in rat at 2 mg/kg, iv; assay type: ADME, organism-based; design: dose 2 mg/kg, route intravenous; details: in vivo, read-out: Vdss; method in brief: as §2
[11] = Half life in rat at 2 mg/kg, iv; assay type: ADME, organism-based; design: dose 2 mg/kg, route intravenous; details: in vivo; method in brief: as §2

IC50 [1] [µM]	inhibition (Collagenase 3 [2]) [%]	IC50 (Cytochrome P450 3A4) [µM]	IC50 (Interstitial collagenase) [µM]	IC50 (Collagenase 3 [3]) [µM]	IC50 [4] [µM]	IC50 [5] [µM]	IC50 [6] [µM]	IC50 [7] [µM]	microsomal CLint [8] [µL/min/mg]	clearance [9] [mL/min/kg]	Vd [10] [L/kg]	half-life [11] [h]	Structure (SMILES)
0.021	97	> 10	–	–	–	–	–	–	–	–	–	–	O=CN(O)C1(CS(=O)(=O)N2CCN(c3ccc(F)cc3)CC2)CCOCC1
0.02	–	> 10	> 10	> 10	> 10	0.41	> 10	> 10	13	–	–	–	Cc1noc(C)c1CCC1CCN(S(=O)(=O)CC2(N(O)C=O)CCC(F)(F)CC2)CC1
0.01	–	> 10	> 10	> 10	> 10	0.27	> 10	> 10	65	–	–	–	Cc1noc(C)c1CCC1CCN(S(=O)(=O)CC2(N(O)C=O)CCN(C(=O)C3CCC3)CC2)CC1
0.0045	–	–	> 10	0.94	3.1	0.069	1.3	3.1	< 2	15	2	–	Cc1cc(F)ccc1CCC1CCN(S(=O)(=O)CC2(N(O)C=O)CCOCC2)CC1
0.016	–	> 10	> 10	> 10	> 10	0.27	> 10	> 10	4.9	–	–	–	Cc1noc(C)c1CCC1CCN(S(=O)(=O)CC2(N(O)C=O)CCS(=O)(=O)CC2)CC1
0.091	81	1.9	–	–	–	–	–	–	–	–	–	–	O=CN(O)C1(CS(=O)(=O)N2CCN(c3ccc(F)cc3)CC2)CCC1
0.018	–	–	> 10	46	> 100	3.4	61	> 100	4.3	20	2	4	Cc1cc(CCC2CCN(S(=O)(=O)CC3(N(O)C=O)CCOCC3)CC2)c(C)cn1
0.019	–	> 10	> 10	> 10	> 10	1.2	> 10	> 10	< 2	–	–	–	Cc1noc(C)c1CCC1CCN(S(=O)(=O)CC2(N(O)C=O)CCN(C)CC2)CC1
0.0097	–	> 10	> 10	> 10	> 10	0.25	> 10	> 10	12	–	–	–	Cc1noc(C)c1CCC1CCN(S(=O)(=O)CC2(N(O)C=O)CCOC(C)(C)C2)CC1 (stereo not drawn)
0.013	–	–	> 10	> 10	> 10	0.45	> 10	> 10	8.5	18	2	6.3	Cc1nsc(C)c1CCC1CCN(S(=O)(=O)CC2(N(O)C=O)CCOCC2)CC1
